In ChEMBL document CHEMBL5058577, “EUbOPEN Chemogenomics Library 2 (Multiplex)” (2022):

System: HEK-293T
Test: Multiplex assay against HEK293T
Assay type: toxicity, cell-based
Conditions: human
Procedure, shortened: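 Compound was added to live cells that had been stained at seeding with Hoechst33342, BioTracker Green Microtubule Cytoskeleton Dye, MitoTracker Red and Annexin V Alexa Fluor 680, and imaging followed on a CQ1 microscope at 37°C and 5% CO2. CellPathfinder machine-learning gating divided cells into Hoechst high-intensity objects or normal cells, normal cells into healthy, pyknosed or fragmented nuclei, and pyknosed cells into mitotic or apoptotic. Tubulin, mitochondrial-mass and membrane-permeability phenotypes are per cents of healthy-nucleus cells.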

[1] = 12 h, 1 µM, compound concentration 1 uM, replicate 1
[2] = 12 h, 1 µM, compound concentration 1 uM, replicate 2
[3] = 12 h, 10 µM, compound concentration 10 uM, replicate 1
[4] = 12 h, 10 µM, compound concentration 10 uM, replicate 2
[5] = 24 h, 1 µM, compound concentration 1 uM, replicate 1
[6] = 24 h, 1 µM, compound concentration 1 uM, replicate 2
[7] = 24 h, 10 µM, compound concentration 10 uM, replicate 1
[8] = 24 h, 10 µM, compound concentration 10 uM, replicate 2
[9] = 48 h, 1 µM, compound concentration 1 uM, replicate 1
[10] = 48 h, 1 µM, compound concentration 1 uM, replicate 2
[11] = 48 h, 10 µM, compound concentration 10 uM, replicate 1
[12] = 48 h, 10 µM, compound concentration 10 uM, replicate 2

CC(C)COc1ccc(CNC(=O)N(Cc2ccc(F)cc2)C2CCN(C)CC2)cc1 [PIMAVANSERIN]
Population Apoptotic (%) [1]: 39% | Population Fragmented Nuclei (%) [1]: 5% | Population Healthy Nuclei (%) [1]: 82% | Population Hoechst High Intensity Objects (%) [1]: 6% | Population Membrane Permeable-Phenotype (%) [1]: 0% | Population Mitochondria Different-Phenotype (%) [1]: 50% | Population Mitotic Cells (%) [1]: 60% | Population Normal (%) [1]: 93% | Population Pyknosed Nuclei (%) [1]: 11% | Population Tubulin-Different-Phenotype (%) [1]: 49% | Total Cell Count [1]: 430 | Population Apoptotic (%) [2]: 54% | Population Fragmented Nuclei (%) [2]: 7% | Population Healthy Nuclei (%) [2]: 74% | Population Hoechst High Intensity Objects (%) [2]: 11% | Population Mitochondria Different-Phenotype (%) [2]: 68% | Population Mitotic Cells (%) [2]: 46% | Population Normal (%) [2]: 88% | Population Pyknosed Nuclei (%) [2]: 18% | Population Tubulin-Different-Phenotype (%) [2]: 35% | Total Cell Count [2]: 311 | Population Apoptotic (%) [3]: 62% | Population Fragmented Nuclei (%) [3]: 10% | Population Healthy Nuclei (%) [3]: 60% | Population Hoechst High Intensity Objects (%) [3]: 19% | Population Membrane Permeable-Phenotype (%) [3]: 0% | Population Mitochondria Different-Phenotype (%) [3]: 89% | Population Mitotic Cells (%) [3]: 37% | Population Normal (%) [3]: 80% | Population Pyknosed Nuclei (%) [3]: 28% | Population Tubulin-Different-Phenotype (%) [3]: 81% | Total Cell Count [3]: 285 | Population Apoptotic (%) [4]: 79% | Population Fragmented Nuclei (%) [4]: 7% | Population Healthy Nuclei (%) [4]: 64% | Population Hoechst High Intensity Objects (%) [4]: 25% | Population Mitochondria Different-Phenotype (%) [4]: 87% | Population Mitotic Cells (%) [4]: 20% | Population Normal (%) [4]: 74% | Population Pyknosed Nuclei (%) [4]: 27% | Population Tubulin-Different-Phenotype (%) [4]: 66% | Total Cell Count [4]: 237 | Population Apoptotic (%) [5]: 33% | Population Fragmented Nuclei (%) [5]: 9% | Population Healthy Nuclei (%) [5]: 77% | Population Hoechst High Intensity Objects (%) [5]: 6% | Population Membrane Permeable-Phenotype (%) [5]: 2% | Population Mitochondria Different-Phenotype (%) [5]: 42% | Population Mitotic Cells (%) [5]: 66% | Population Normal (%) [5]: 93% | Population Pyknosed Nuclei (%) [5]: 13% | Population Tubulin-Different-Phenotype (%) [5]: 40% | Total Cell Count [5]: 553 | Population Apoptotic (%) [6]: 48% | Population Fragmented Nuclei (%) [6]: 4% | Population Healthy Nuclei (%) [6]: 82% | Population Hoechst High Intensity Objects (%) [6]: 8% | Population Membrane Permeable-Phenotype (%) [6]: 0% | Population Mitochondria Different-Phenotype (%) [6]: 55% | Population Mitotic Cells (%) [6]: 51% | Population Normal (%) [6]: 91% | Population Pyknosed Nuclei (%) [6]: 12% | Population Tubulin-Different-Phenotype (%) [6]: 30% | Total Cell Count [6]: 394 | Population Apoptotic (%) [7]: 81% | Population Fragmented Nuclei (%) [7]: 10% | Population Healthy Nuclei (%) [7]: 57% | Population Hoechst High Intensity Objects (%) [7]: 27% | Population Membrane Permeable-Phenotype (%) [7]: 0% | Population Mitochondria Different-Phenotype (%) [7]: 94% | Population Mitotic Cells (%) [7]: 18% | Population Normal (%) [7]: 72% | Population Pyknosed Nuclei (%) [7]: 31% | Population Tubulin-Different-Phenotype (%) [7]: 77% | Total Cell Count [7]: 285 | Population Apoptotic (%) [8]: 84% | Population Fragmented Nuclei (%) [8]: 12% | Population Healthy Nuclei (%) [8]: 54% | Population Hoechst High Intensity Objects (%) [8]: 34% | Population Mitochondria Different-Phenotype (%) [8]: 100% | Population Mitotic Cells (%) [8]: 15% | Population Normal (%) [8]: 65% | Population Pyknosed Nuclei (%) [8]: 32% | Population Tubulin-Different-Phenotype (%) [8]: 69% | Total Cell Count [8]: 215 | Population Apoptotic (%) [9]: 27% | Population Fragmented Nuclei (%) [9]: 13% | Population Healthy Nuclei (%) [9]: 77% | Population Hoechst High Intensity Objects (%) [9]: 5% | Population Membrane Permeable-Phenotype (%) [9]: 1% | Population Mitochondria Different-Phenotype (%) [9]: 31% | Population Mitotic Cells (%) [9]: 72% | Population Normal (%) [9]: 94% | Population Pyknosed Nuclei (%) [9]: 8% | Population Tubulin-Different-Phenotype (%) [9]: 33% | Total Cell Count [9]: 869 | Population Apoptotic (%) [10]: 48% | Population Fragmented Nuclei (%) [10]: 9% | Population Healthy Nuclei (%) [10]: 84% | Population Membrane Permeable-Phenotype (%) [10]: 0% | Population Mitochondria Different-Phenotype (%) [10]: 33% | Population Mitotic Cells (%) [10]: 51% | Population Pyknosed Nuclei (%) [10]: 6% | Population Tubulin-Different-Phenotype (%) [10]: 21% | Total Cell Count [10]: 601 | Population Apoptotic (%) [11]: 75% | Population Fragmented Nuclei (%) [11]: 29% | Population Healthy Nuclei (%) [11]: 30% | Population Hoechst High Intensity Objects (%) [11]: 52% | Population Membrane Permeable-Phenotype (%) [11]: 0% | Population Mitochondria Different-Phenotype (%) [11]: 88% | Population Mitotic Cells (%) [11]: 24% | Population Normal (%) [11]: 47% | Population Pyknosed Nuclei (%) [11]: 40% | Population Tubulin-Different-Phenotype (%) [11]: 58% | Total Cell Count [11]: 235 | Population Apoptotic (%) [12]: 61% | Population Fragmented Nuclei (%) [12]: 31% | Population Hoechst High Intensity Objects (%) [12]: 60% | Population Mitochondria Different-Phenotype (%) [12]: 92% | Population Mitotic Cells (%) [12]: 38% | Population Normal (%) [12]: 40% | Population Pyknosed Nuclei (%) [12]: 37% | Population Tubulin-Different-Phenotype (%) [12]: 64% | Total Cell Count [12]: 205
